Assay results pooled from the literature.
Observed: cell growth or viability

O=[N+]([O-])c1cc(I)c(O)c(C=NNc2ccccc2)c1  IC50 (HEK-293T; MTT; 24 h): 17 µM
C=CCn1c(=O)c2cnc(Nc3ccc(N4CCN(C)CC4)cc3)nc2n1-c1ccc2c(n1)[C@@](O)(CC)CC2  IC50 (KURAMOCHI; ATP luminescence; 72 h): 1.52 µM
O=C(Nc1cccc(-c2cn(Cc3ccc(Cl)cc3)nn2)c1)Nc1ccccc1Br  IC50 (Huh-7; CCK-8; 72 h): 13.5 µM
COc1ccc(NC(=O)NCc2cn(Cc3ccc(Cl)cc3)nn2)cc1  IC50 (Huh-7; CCK-8; 72 h): > 50 µM
O=[N+]([O-])c1ccc(O)c(C=NNc2ccc(C(F)(F)F)cc2)c1  IC50 (HEK-293T; MTT; 24 h): 17 µM
COc1cccc2c1C(=O)c1c(O)c3c(c(O)c1C2=O)C[C@@](O)(C(=O)CO)C[C@@H]3O[C@H]1C[C@H](N)[C@H](O)[C@H](C)O1  IC50 (HepG2; MTT): 31.2 µM
O=[N+]([O-])c1cc(Br)c(O)c(C=NNc2ccc(Br)cc2)c1  IC50 (HEK-293T; MTT; 24 h): 12.3 µM
COc1ccc(NC(=O)NCc2cn(Cc3ccc(Br)cc3)nn2)cc1  IC50 (Huh-7; CCK-8; 72 h): > 50 µM
O=[N+]([O-])c1ccc(O)c(C=NNc2ccc(Cl)cc2)c1  IC50 (HEK-293T; MTT; 24 h): 11.4 µM
O=C(Nc1ccc(Cl)cc1)Nc1cccc(-c2cn(Cc3ccc(Cl)cc3)nn2)c1  IC50 (Huh-7; CCK-8; 72 h): 13 µM
COc1ccc(NC(=O)Nc2ccc(-c3cn(Cc4ccc(Cl)cc4)nn3)cc2)cc1  IC50 (Huh-7; CCK-8; 72 h): > 50 µM
COc1cccc2c1C(=O)c1c(O)c3c(c(O)c1C2=O)C[C@@](O)(C(=O)CO)C[C@@H]3O[C@H]1C[C@H](N)[C@H](O)[C@H](C)O1  IC50 (Ramos; 96 h): 0.0117 µM
COc1ccc(NC(=O)Nc2ccc(-c3cn(Cc4ccc(C)cc4)nn3)cc2)cc1  IC50 (Huh-7; CCK-8; 72 h): > 50 µM
O=[N+]([O-])c1cc(Br)c(O)c(C=NNc2ccc(C(F)(F)F)cc2)c1  IC50 (HEK-293T; MTT; 24 h): 18 µM
Cc1cnc(CNC(=O)c2c(=O)c3ccc(N4CCCN(C)CC4)nc3n3c2sc2ccccc23)cn1  IC50 (THLE3; imaging; 72 h): 2.49 µM
COc1ccc(NC(=O)Nc2ccc(-c3cn(Cc4ccc(Br)cc4)nn3)cc2)cc1  IC50 (Huh-7; CCK-8; 72 h): > 50 µM
Cc1nnc(-c2nn(Cc3ccc(Cl)cc3Cl)c3ccccc23)o1  IC50 (HepG2; 48 h): 41.5 µM
